Measured values taken from ChEMBL document CHEMBL3352534, “A prodrug strategy for the oral delivery of a poorly soluble HCV NS5B thumb pocket 1 polymerase inhibitor using self-emulsifying drug delivery systems (SEDDS)” (Bioorg Med Chem Lett, 2015).
In brackets after ≈: the same amount, converted by molar mass.

Tests used:
[1] = test system: Plasma; experiment: Prodrug conversion in rat plasma assessed as half life; format: ADME, cell-free
Summary of the method: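 Rat plasma (from centrifuged whole blood) was incubated with 2 µM compound at 37 °C. Samples were quenched 1:3 with acetonitrile/methanol 1:1, centrifuged and analysed by HPLC-PDA. Half-life was taken as 0.693/first-order rate of loss of the starting compound.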

[2] = test system: Liver microsome; experiment: Prodrug conversion in rat liver microsomes assessed as half life
[3] = test system: Plasma; experiment: Prodrug conversion in human plasma assessed as half life
[4] = test system: Liver microsome; experiment: Prodrug conversion in human liver microsomes assessed as half life
[5] = Prodrug conversion in simulated gastric fluid assessed as half life; format: ADME; conditions: simulated gi fluid
Summary of the method: (§1)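 Incubations used 2 µM compound at 37 °C in either SGF (0.2% NaCl/HCl, pH 1.2, pepsin 3.2 mg/mL) or SIF (KH2PO4/NaOH, pH 7.5, pancreatin 10 mg/mL). Samples were quenched 1:2 with acetonitrile/methanol 1:1 and analysed by HPLC. t1/2 = 0.693/first-order disappearance rate.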

[6] = test system: Intestine; experiment: Prodrug conversion in rat intestinal microsomes assessed as half life
[7] = Prodrug conversion in simulated intestinal fluid assessed as half life; format: ADME; conditions: simulated gi fluid; summary of the method: as §1
[8] = Prodrug conversion in human intestinal microsomes assessed as half life
[9] = Prodrug solubility in capmul; format: ADME
[10] = Prodrug solubility in PEG400; format: ADME
[11] = Prodrug solubility in solutol; format: ADME
[12] = Prodrug solubility in Labrasol; format: ADME
[13] = test system: Rattus norvegicus; experiment: AUC in rat plasma assessed as (E)-3-(4-(1-(2-(5-chloropyrimidin-2-yl)-3-cyclopentyl-1-methyl-1H-indole-6-carboxamido)cyclobutanecarboxamido)-2-ethoxyphenyl)acrylic acid at 10 mg/kg, po using 10.6% PEG400, 5.4% Cremophor EL, 2.6% Labrasol, 1.4% Capmul MCM in water (80%) vehicle; format: ADME, organism-based; design: dose 10 mg/kg, route oral; conditions: in vivo
Summary of the method: (§2)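 Fasted rats were given a single 10 mg/kg oral dose, with n = 3 per dose and route. Plasma was extracted by solid-phase extraction. Analysis used HPLC with diode-array UV (200–400 nm, peak height at best S/N) or LC/MS. Calibration standards were made in blank plasma, with LOQ 7–14 ng/mL. Parameters came from noncompartmental analysis.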

[14] = test system: Rattus norvegicus; experiment: Cmax in rat plasma assessed as (E)-3-(4-(1-(2-(5-chloropyrimidin-2-yl)-3-cyclopentyl-1-methyl-1H-indole-6-carboxamido)cyclobutanecarboxamido)-2-ethoxyphenyl)acrylic acid at 10 mg/kg, po using 10.6% PEG400, 5.4% Cremophor EL, 2.6% Labrasol, 1.4% Capmul MCM in water (80%) vehicle; format: ADME, organism-based; design: dose 10 mg/kg, route oral; conditions: in vivo; summary of the method: as §2
[15] = Cmax in rat plasma at 10 mg/kg, po using 10.6% PEG400, 5.4% Cremophor EL, 2.6% Labrasol, 1.4% Capmul MCM in water (80%) vehicle; format: ADME, organism-based; design: dose 10 mg/kg, route oral; conditions: plasma; summary of the method: as §2
[16] = AUC in rat plasma at 10 mg/kg, po using 10.6% PEG400, 5.4% Cremophor EL, 2.6% Labrasol, 1.4% Capmul MCM in water (80%) vehicle; format: ADME, organism-based; design: dose 10 mg/kg, route oral; conditions: plasma; summary of the method: as §2

SMILES	t1/2 [2] [h]	t1/2 [4] [h]	t1/2 [5] [h]	t1/2 [7] [h]	solubility [9] [mg/mL]	solubility [10] [mg/mL]	solubility [11] [mg/mL]	solubility [12] [mg/mL]	further results
CCOc1cc(NC(=O)C2(NC(=O)c3ccc4c(C5CCCC5)c(-c5ncc(Cl)cn5)n(C)c4c3)CCC2)ccc1/C=C/C(=O)OCCC(C)C	1.42	> 5	1.43	> 5					t1/2 [1]: 18.02 h; t1/2 [3]: 6.18 h; t1/2 [6]: > 5 h; t1/2 [8]: > 5 h
CCOc1cc(NC(=O)C2(NC(=O)c3ccc4c(C5CCCC5)c(-c5ncc(Cl)cn5)n(C)c4c3)CCC2)ccc1/C=C/C(=O)OCC(=O)OCc1ccc(Cl)cc1	11.4	5.62							
CCOc1cc(NC(=O)C2(NC(=O)c3ccc4c(C5CCCC5)c(-c5ncc(Cl)cn5)n(C)c4c3)CCC2)ccc1/C=C/C(=O)OCC(=O)N(C)C(C)C	0.267	0.65			< 200	> 200	< 200	< 200	
CCOc1cc(NC(=O)C2(NC(=O)c3ccc4c(C5CCCC5)c(-c5ncc(Cl)cn5)n(C)c4c3)CCC2)ccc1/C=C/C(=O)N[C@@H](CCC(=O)O)C(N)=O			0.533	4.23					
CCOc1cc(NC(=O)C2(NC(=O)c3ccc4c(C5CCCC5)c(-c5ncc(Cl)cn5)n(C)c4c3)CCC2)ccc1/C=C/C(=O)OCC[N+](C)(C)C.[Br-]	1.73	> 5	0.417						
CCOc1cc(NC(=O)C2(NC(=O)c3ccc4c(C5CCCC5)c(-c5ncc(Cl)cn5)n(C)c4c3)CCC2)ccc1/C=C/C(=O)OCC(=O)N1CCCC1	1.47	1.65			< 200	> 200	200 (≈ 265 mM)	200 (≈ 265 mM)	
CCOc1cc(NC(=O)C2(NC(=O)c3ccc4c(C5CCCC5)c(-c5ncc(Cl)cn5)n(C)c4c3)CCC2)ccc1/C=C/C(=O)OCC(Cl)(Cl)Cl	0.233	> 5	1.75	> 5					t1/2 [1]: 1.3 h; t1/2 [3]: > 5 h; t1/2 [6]: > 5 h; t1/2 [8]: > 5 h
CCOC(=O)/C=C/c1ccc(NC(=O)C2(NC(=O)c3ccc4c(C5CCCC5)c(-c5ncc(Cl)cn5)n(C)c4c3)CCC2)cc1OCC	3.07	> 5	0.333	> 5					t1/2 [1]: 8.18 h; t1/2 [3]: > 5 h; t1/2 [6]: > 5 h; t1/2 [8]: > 5 h

Continued, in another order:

t1/2 [2] [h]	t1/2 [4] [h]	t1/2 [5] [h]	t1/2 [7] [h]	solubility [9] [mg/mL]	solubility [10] [mg/mL]	solubility [11] [mg/mL]	solubility [12] [mg/mL]	SMILES	further results
0.5	0.567			< 200	> 200	< 200	200 (≈ 280 mM)	CCOc1cc(NC(=O)C2(NC(=O)c3ccc4c(C5CCCC5)c(-c5ncc(Cl)cn5)n(C)c4c3)CCC2)ccc1/C=C/C(=O)OCC(=O)NC	
0.317	0.317			< 200	< 200	< 200	< 200	CCCN(C)C(=O)COC(=O)/C=C/c1ccc(NC(=O)C2(NC(=O)c3ccc4c(C5CCCC5)c(-c5ncc(Cl)cn5)n(C)c4c3)CCC2)cc1OCC	
0.383	0.983	0.6		< 200	> 200	200 (≈ 286 mM)	> 200	CCOc1cc(NC(=O)C2(NC(=O)c3ccc4c(C5CCCC5)c(-c5ncc(Cl)cn5)n(C)c4c3)CCC2)ccc1/C=C/C(=O)OCC(N)=O	AUC [13]: 16.7 µM·h; Cmax [14]: 4400 nM; Cmax [15]: 40 nM; AUC [16]: 0.13 µM·h
12.7	17.88	0.883						CCCCCCOC(=O)/C=C/c1ccc(NC(=O)C2(NC(=O)c3ccc4c(C5CCCC5)c(-c5ncc(Cl)cn5)n(C)c4c3)CCC2)cc1OCC	AUC [13]: 3.2 µM·h; Cmax [14]: 200 nM; Cmax [15]: 400 nM; AUC [16]: 2.2 µM·h
1.48	1.63							CCOc1cc(NC(=O)C2(NC(=O)c3ccc4c(C5CCCC5)c(-c5ncc(Cl)cn5)n(C)c4c3)CCC2)ccc1/C=C/C(=O)NCCO	
		> 5	0.067					CCOc1cc(NC(=O)C2(NC(=O)c3ccc4c(C5CCCC5)c(-c5ncc(Cl)cn5)n(C)c4c3)CCC2)ccc1/C=C/C(=O)N[C@@H](CC(=O)O)C(N)=O	
